# Data from BindingDB's records for doi:10.1021/jm000929u (Universidad Complutense, 2001).
# Target: T1, 5-hydroxytryptamine receptor 1A (Rattus norvegicus, UniProt P19327)
# T1 sequence (P19327 whole entry): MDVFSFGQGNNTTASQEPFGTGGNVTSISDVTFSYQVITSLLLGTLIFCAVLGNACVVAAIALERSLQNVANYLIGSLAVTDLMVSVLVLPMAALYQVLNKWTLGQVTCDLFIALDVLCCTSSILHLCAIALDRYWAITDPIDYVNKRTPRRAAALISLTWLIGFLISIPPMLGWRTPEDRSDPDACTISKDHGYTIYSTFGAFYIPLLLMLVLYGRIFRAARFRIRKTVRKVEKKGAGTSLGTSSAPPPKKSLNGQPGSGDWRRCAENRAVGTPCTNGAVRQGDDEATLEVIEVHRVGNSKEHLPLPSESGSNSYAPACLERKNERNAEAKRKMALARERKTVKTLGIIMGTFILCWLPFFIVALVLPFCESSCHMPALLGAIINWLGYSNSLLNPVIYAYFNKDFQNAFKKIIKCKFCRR
# Assay: In vitro binding affinity towards 5-hydroxytryptamine 1A receptor was determined using radioligand [3H]-8-OH-DPAT
# In short: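 Rat (male Sprague-Dawley) cerebral cortex membranes, about 1 mg protein, incubated 15 min at 37 °C with 0.6 nM [3H]8-OH-DPAT plus competitor in 50 mM Tris-HCl with 10 nM clonidine and 30 nM prazosin, pH 7.4. Nonspecific binding with 10 µM 5-HT. Triplicates; GF/B filtration, scintillation counting; IC50 curve fit, Ki by Cheng-Prusoff; 2-4 experiments.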
row,Compound,Ki [nM]
1,Nc1cccc(N2CCN(CCCn3c(O)c4n(c3=O)CCC4)CC2)c1,> 1000
2,O=c1n(CCCN2CCN(c3cccc(Br)c3)CC2)c(O)c2n1CCC2,33
3,CC(C)C(=O)Nc1cccc(N2CCN(CCCn3c(O)c4n(c3=O)CCCC4)CC2)c1,> 1000

# The next lines start with the values.
row,Ki [nM],Compound
1,33,N#Cc1ccccc1N1CCN(CCCn2c(O)c3n(c2=O)CCCC3)CC1
2,> 1000,CCCNC(=O)c1ccccc1N1CCN(CCCn2c(O)c3n(c2=O)CCC3)CC1
